Here are results for eleven compounds from ChEMBL document CHEMBL4251654, “Structure-based design of human immuno- and constitutive proteasomes inhibitors” (Eur J Med Chem, 2018).

Test [1] has as its target T1, Proteasome Macropain subunit MB1 (Homo sapiens, UniProt P28074).
T1 sequence (P28074 whole entry): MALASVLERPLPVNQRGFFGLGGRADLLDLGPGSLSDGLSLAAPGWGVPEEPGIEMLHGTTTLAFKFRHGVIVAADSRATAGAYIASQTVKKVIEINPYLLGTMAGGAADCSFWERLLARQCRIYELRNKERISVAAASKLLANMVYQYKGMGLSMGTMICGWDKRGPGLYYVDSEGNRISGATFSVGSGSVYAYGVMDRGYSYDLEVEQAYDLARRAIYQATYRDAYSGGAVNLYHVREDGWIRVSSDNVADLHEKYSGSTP
Description: Inhibition of human 20S constitutive proteasome beta-5 using Suc-LLVY-AMC as substrate incubated for 15 mins measured for 45 mins by fluorescence assay. The method, boiled down:
(§1)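 Human 20S cCP or iCP (0.3 nM) was exposed to compound (0.001-50 μM) for 15 min in pH 8 buffer of 20 mM Tris-HCl, 10% glycerol, 0.01% SDS, 2% DMSO. Suc-LLVY-AMC at 20 μM followed. Fluorescence (ex 360/em 460 nm) was read 45 min at 37 °C versus untreated enzyme.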

Test [2] addresses T2, Proteasome subunit beta type-8 (Homo sapiens, UniProt P28062).
T2 sequence (P28062 whole entry): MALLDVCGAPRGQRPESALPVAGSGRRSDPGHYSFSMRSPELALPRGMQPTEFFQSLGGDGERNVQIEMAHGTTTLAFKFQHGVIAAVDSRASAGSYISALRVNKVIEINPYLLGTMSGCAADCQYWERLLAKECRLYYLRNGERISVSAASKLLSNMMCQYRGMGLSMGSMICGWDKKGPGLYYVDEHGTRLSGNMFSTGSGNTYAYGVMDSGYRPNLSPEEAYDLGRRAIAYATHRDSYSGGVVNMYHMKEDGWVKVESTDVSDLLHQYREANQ
Description: Inhibition of human 20S immunoproteasome beta-5 using Suc-LLVY-AMC as substrate incubated for 15 mins measured for 45 mins by fluorescence assay. The method, boiled down:
as §1

For test [3], the target named is T3, Proteasome Macropain subunit MB1 (Homo sapiens) (UniProt P28074).
T3 sequence (whole entry): T1 sequence (P28074 whole entry)
Nature of the test: Inhibition of human 20S constitutive proteasome beta-5 at 50 uM using Suc-LLVY-AMC as substrate incubated for 15 mins measured for 45 mins by fluorescence assay relative to control. The method, boiled down: as §1

The target in test [4] is T4, Proteasome subunit beta type-8 (Homo sapiens) (UniProt P28062).
T4 sequence (whole entry): T2 sequence (P28062 whole entry)
Nature of the test: Inhibition of human 20S immunoproteasome beta-5 at 50 uM using Suc-LLVY-AMC as substrate incubated for 15 mins measured for 45 mins by fluorescence assay relative to control. An outline of the steps: as §1

Test [5] deals with T5, Proteasome subunit beta type-9 (Homo sapiens, UniProt P28065).
T5 sequence (P28065 whole entry): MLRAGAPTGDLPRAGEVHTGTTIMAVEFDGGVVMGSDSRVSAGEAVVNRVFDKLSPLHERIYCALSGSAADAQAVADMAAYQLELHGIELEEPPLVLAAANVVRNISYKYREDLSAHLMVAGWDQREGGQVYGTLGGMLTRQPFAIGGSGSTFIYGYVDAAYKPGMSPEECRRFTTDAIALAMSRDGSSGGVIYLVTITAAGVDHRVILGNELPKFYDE
Description: Inhibition of human 20S immunoproteasome beta-1 using Ac-PAL-AMC as substrate incubated for 15 mins measured for 45 mins by fluorescence assay. An outline of the steps:
(§2)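 Human 20S immunoproteasome (0.3 nM) was given 15 min with compound (0.001-50 μM) in pH 8 buffer of 20 mM Tris-HCl, 10% glycerol, 0.01% SDS, 2% DMSO. Ac-PAL-AMC at 50 μM was the substrate. Fluorescence (ex 360/em 460 nm) was followed 45 min at 37 °C relative to control.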

In test [6] the target is T6, Proteasome component C5 (Homo sapiens) (UniProt P20618).
T6 sequence (whole entry): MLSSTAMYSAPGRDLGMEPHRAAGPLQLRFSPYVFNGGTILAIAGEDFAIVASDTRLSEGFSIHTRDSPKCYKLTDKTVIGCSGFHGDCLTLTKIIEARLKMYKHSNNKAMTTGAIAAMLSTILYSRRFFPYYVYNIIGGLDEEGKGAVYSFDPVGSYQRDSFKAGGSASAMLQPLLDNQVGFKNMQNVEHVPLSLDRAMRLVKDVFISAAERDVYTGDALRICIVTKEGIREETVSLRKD
Description: Inhibition of human 20S constitutive proteasome beta-1 at 50 uM using Z-LLE-betaNA as substrate incubated for 15 mins measured for 45 mins by fluorescence assay relative to control. The method, boiled down:
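Human 20S constitutive proteasome, 0.3 nM, was preincubated 15 min with compound (0.001-50 μM) in pH 8 Tris-HCl 20 mM, 10% glycerol, 0.01% SDS, 2% DMSO. Z-LLE-βNA at 50 μM was added. βNA fluorescence (ex 340/em 404 nm) was monitored 45 min at 37 °C against an untreated control.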

In test [7] the target is T7, Proteasome subunit beta type-9 (Homo sapiens) (UniProt P28065).
T7 sequence (whole entry): T5 sequence (P28065 whole entry)
Description: Inhibition of human 20S immunoproteasome beta-1 at 50 uM using Ac-PAL-AMC as substrate incubated for 15 mins measured for 45 mins by fluorescence assay relative to control. An outline of the steps: as §2

The target of test [8] is Proteasome Macropain subunit (Homo sapiens) (UniProt P49721). Description: Inhibition of human 20S constitutive proteasome beta-2 at 50 uM using BocLRR-AMC as substrate incubated for 15 mins measured for 45 mins by fluorescence assay relative to control. An outline of the steps: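 Purified human 20S proteasome (cCP or iCP), 0.3 nM, preincubated 15 min with compound (0.001-50 μM) in pH 8 buffer of 20 mM Tris-HCl, 10% glycerol, 0.005% Triton X-100, 2% DMSO. Then Boc-LRR-AMC at 50 μM was added. AMC fluorescence (ex 360/em 460 nm) was followed 45 min at 37 °C. Activity is relative to an untreated control.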
Chain of Proteasome Macropain subunit (Homo sapiens) (P49721 whole entry): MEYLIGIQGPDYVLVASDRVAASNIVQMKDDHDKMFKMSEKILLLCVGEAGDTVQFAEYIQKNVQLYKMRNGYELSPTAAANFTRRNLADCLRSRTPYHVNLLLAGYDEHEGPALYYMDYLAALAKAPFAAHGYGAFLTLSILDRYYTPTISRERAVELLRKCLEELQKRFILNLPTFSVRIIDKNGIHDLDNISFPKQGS

The target of test [9] is T8, Proteasome subunit beta type-10 (Homo sapiens) (UniProt P40306).
T8 sequence (whole entry): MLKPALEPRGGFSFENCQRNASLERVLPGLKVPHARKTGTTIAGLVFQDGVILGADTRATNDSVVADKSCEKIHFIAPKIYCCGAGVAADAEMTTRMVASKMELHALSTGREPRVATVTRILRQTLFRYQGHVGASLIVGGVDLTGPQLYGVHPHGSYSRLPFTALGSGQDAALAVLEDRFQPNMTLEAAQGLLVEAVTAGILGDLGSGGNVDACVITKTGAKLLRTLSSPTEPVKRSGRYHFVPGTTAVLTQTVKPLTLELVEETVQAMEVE
Description: Inhibition of human 20S immunoproteasome beta-2 at 50 uM using BocLRR-AMC as substrate incubated for 15 mins measured for 45 mins by fluorescence assay relative to control.

Test [10] has as its target T9, Proteasome subunit beta type-10 (Homo sapiens, UniProt P40306).
T9 sequence (P40306 whole entry): T8 sequence (whole entry)
Description: Inhibition of human 20S immunoproteasome beta-2 using BocLRR-AMC as substrate incubated for 15 mins measured for 45 mins by fluorescence assay.

SMILES strings stand for the structures. Activity calls are given as the source filed them. The calls are words filed in the database; no cut-off is given here.

Turning to `C[C@H](NC(=O)[C@H](Cc1ccc(OCc2ccccc2)cc1)NC(=O)OC(C)(C)C)C(=O)N[C@@H](C[C@]1(O)C(=O)N(C)c2ccccc21)C(=O)NCc1ccccc1`, the figures for the IC50 in test [1], in test [2] and in [5] were 5.1 µM, 3.93 µM and 10.3 µM, respectively. The inhibition – broadly, how much of the control response was suppressed – was greater than 85% in [3]; greater than 85% in test [4]; greater than 85% in test [6]; greater than 85% in [7]; 19% in test [8]; 27% in test [9].

Consider `C[C@H](NC(=O)OCc1ccccc1)C(=O)N[C@@H](C[C@]1(O)C(=O)Nc2ccccc21)C(=O)NCc1ccccc1`, for which the IC50 (in general, the concentration needed to halve the response being measured) was 5.1 µM in [1], 3.96 µM in [2] and 45 µM in [5]. For the same compound, the inhibition in test [3], in [4] and in test [7] was greater than 85% in each case. Besides, the inhibition entry in test [6], in test [8] and in test [9] was “inactive” each time.

Take `C[C@H](NC(=O)[C@H](Cc1ccc(OCc2ccccc2)cc1)NC(=O)OC(C)(C)C)C(=O)N[C@@H](C[C@@]1(O)C(=O)N(C)c2ccccc21)C(=O)NCc1ccccc1`: the values for the IC50 in test [1], in test [2] and in test [5] were 6.8 µM, 6.1 µM and 8.9 µM, respectively. Further, the inhibition in [3] was greater than 85%; in test [4], greater than 85%; in test [6] it was greater than 85%; in [7] it was greater than 85%; in [8], 56%; in [9], 18%.

Consider `C[C@H](NC(=O)[C@H](Cc1ccc(OCc2ccccc2)cc1)NC(=O)OC(C)(C)C)C(=O)N[C@@H](C[C@]1(O)C(=O)Nc2ccccc21)C(=O)NC(c1ccccc1)c1ccccc1`, for which the IC50 was determined as 1.74 µM in [1], 2.7 µM in test [2] and 4 µM in test [5]. In addition, the inhibition in test [3] is greater than 85%; in test [4] it was greater than 85%; in test [6] it was greater than 85%; in [7] it was greater than 85%; in test [8], 30%. The inhibition entry in test [9] is “inactive”.

As for `C[C@H](O)[C@@H](NC(=O)OCc1ccccc1)C(=O)N[C@@H](C[C@]1(O)C(=O)Nc2ccccc21)C(=O)NCc1ccccc1`, the IC50 stood at 0.88 µM in test [1], 0.572 µM in test [2] and 24.6 µM in [5]. For the same compound, the inhibition is greater than 85% in test [3], greater than 85% in test [4], 20% in test [6] and greater than 85% in [7]. Besides, the inhibition result in test [8] and in [9] was “inactive” each time.

On to `COC(=O)CCNC(=O)[C@H](C[C@]1(O)C(=O)Nc2ccccc21)NC(=O)[C@H](C)NC(=O)[C@H](Cc1ccc(OCc2ccccc2)cc1)NC(=O)OC(C)(C)C`, for which the IC50 in [1] came to 64 µM; in [10], 106 µM. Besides, the inhibition in test [3] is greater than 85%; in test [4], 31%; in test [6], 15%; in test [7], 17%; in test [8], 14%; in test [9], greater than 85%.

As to `C[C@H](NC(=O)[C@H](Cc1ccc(OCc2ccccc2)cc1)NC(=O)OC(C)(C)C)C(=O)N[C@@H](C[C@]1(O)C(=O)Nc2ccccc21)C(=O)NCCC1CCCCC1`, the figures for the IC50 in [1], in [2] and in test [5] were 2.8 µM, 2.7 µM and 3.5 µM, respectively. The inhibition was greater than 85% in test [3]; greater than 85% in test [4]; greater than 85% in test [6]; greater than 85% in [7]; 36% in test [8]; 19% in test [9].

On to `C[C@@H](NC(=O)[C@H](Cc1ccc(OCc2ccccc2)cc1)NC(=O)OC(C)(C)C)C(=O)N[C@@H](C[C@]1(O)C(=O)Nc2ccccc21)C(=O)NCc1ccccc1`, for which the IC50 in test [1] is 9.2 µM; in [2], 13.2 µM; in test [5] it was 12.5 µM; in [10], 21.4 µM. In addition, the inhibition in test [3], in test [4], in test [6], in test [7], in [8] and in [9] was greater than 85% each time.

For the compound `C[C@H](NC(=O)[C@H](Cc1ccc(OCc2ccccc2)cc1)NC(=O)OC(C)(C)C)C(=O)N[C@@H](C[C@]1(O)C(=O)Nc2ccccc21)C(=O)NCCC(=O)O`, the inhibition in test [3] is 18%; in test [4], 14%; in test [6], 19%; in [7] it was 17%; in [8], greater than 85%; in test [9] it was greater than 85%. Moreover, the IC50 in [10] worked out at 22 µM.

On to `NC(=O)C[C@H](NC(=O)OCc1ccccc1)C(=O)N[C@@H](C[C@]1(O)C(=O)Nc2ccccc21)C(=O)NCc1ccccc1`, for which the IC50 stood at 0.36 µM in [1] and 0.42 µM in test [2]. Besides, the inhibition in test [3] and in [4] was greater than 85% each time. In addition, the inhibition entry in test [6], in test [7], in test [8] and in test [9] was “inactive” throughout.

Regarding `C[C@H](NC(=O)[C@H](Cc1ccc(OCc2ccccc2)cc1)NC(=O)OC(C)(C)C)C(=O)N[C@@H](C[C@]1(O)C(=O)Nc2ccccc21)C(=O)NCCc1ccccc1`, the 50% inhibitory concentration (IC50) stood at 6 µM in test [1], 6.5 µM in test [2] and 7.31 µM in [5]. Besides, the inhibition is greater than 85% in [3]; greater than 85% in test [4]; greater than 85% in [6]; greater than 85% in test [7]; 45% in test [8]; 26% in test [9].
